Source: PubChem
SR-BI uptake up: activators of SR-BI mediated DiI-HDL uptake, primary screen, ldlA[mSR-BI] CHO cells, DiI fluorescence | 3 h; 100 = double the neutral-control signal | activation, % at 12.5 µM | actives 0.096% (n = 320,000) | AID 504775, 2011;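 active = mean replicate activation of at least 60% and every replicate at or above 60%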;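 also: 0% = median plate neutral-control signal and 100% = twice that signal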
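System: LDL receptor-deficient CHO ldlA cells overexpressing murine SR-BI | Timing: 3 h uptake period with compound, 37 °C | Medium: HEPES-buffered (25 mM, pH 7.4) F12 plus 0.5% BSA | Dosing: Single-point compound dose | Signal: Bottom-read fluorescence, 550/595 nm | Read-out: Retained DiI signal reflecting DiI-HDL uptake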
Vif imaging: HIV Vif self-association inhibitors, primary screen, imaging, HEK293T, single point | AID 602346, 2012 | inhibition, % at 7.49 µM | HEK293T cells, Vif self-association by quenched fluorescence, 24 h | actives 0.35% (n = 340,000); in the data active = inhibition above about 50%, passing the limit was not always enough
SR-BI DiI inh: inhibitors of SR-BI mediated HDL lipid uptake, primary screen, ldlA[mSR-BI] cells, fluorescence, single point; Scavenger receptor class B member 1 (Mus musculus), Q61009; ldlA[mSR-BI] CHO cells, DiI-HDL uptake fluorescence, 3 h; inhibition, % at 12.5 µM; actives 0.96% (n = 320,000);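 active = mean replicate inhibition of at least 70% and a set share of replicates each scoring 70 or more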;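 also: 0% = median of neutral control wells and 100% = median of positive control wells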
Target sequence (Q61009 whole entry, looked up): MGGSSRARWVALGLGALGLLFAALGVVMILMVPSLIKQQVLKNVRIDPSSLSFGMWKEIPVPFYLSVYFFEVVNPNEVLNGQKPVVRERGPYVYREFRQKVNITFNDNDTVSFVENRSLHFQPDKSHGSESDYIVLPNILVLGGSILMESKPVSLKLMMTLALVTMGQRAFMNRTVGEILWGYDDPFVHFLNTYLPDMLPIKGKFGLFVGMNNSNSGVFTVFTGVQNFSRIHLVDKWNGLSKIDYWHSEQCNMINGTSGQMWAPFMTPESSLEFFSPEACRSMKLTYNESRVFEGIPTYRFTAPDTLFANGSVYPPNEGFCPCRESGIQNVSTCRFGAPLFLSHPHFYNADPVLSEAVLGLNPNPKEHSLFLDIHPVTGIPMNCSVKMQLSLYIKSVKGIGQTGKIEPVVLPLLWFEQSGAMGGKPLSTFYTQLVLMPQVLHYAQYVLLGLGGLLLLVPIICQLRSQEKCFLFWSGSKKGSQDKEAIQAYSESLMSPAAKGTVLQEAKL
PKA-R1A activ: activators of PKA-R1A holoenzyme, primary screen, biochemical, fluorescence polarization, Cy5-IP20, bovine R1A, mouse PKAc. PKA-R1A dissociation; scaled: DMSO 0%, 113 µM cGMP 100%. activation, % at 11.4 µM. actives 0.083% (n = 340,000);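 active = percent activation above the mean of all tested compounds plus 3 SD, cut at about 19% in these data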;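 also: higher means more PKAc released from R1A so a rise in polarization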
PKA-R2B act: activators of PKA-R2B holoenzyme, primary screen, biochemical, fluorescence polarization, Cy5-IP20, human | actives 0.079% (n = 340,000) | AID 504700, 2011 | activation, % at 11.4 µM | PKA-R2B holoenzyme dissociation; R2B truncated from residue 108, S112A mutant; 0% DMSO only, 100% 113 µM cGMP;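 active = activation above a cutoff set at the mean over all compounds plus 3 SD, cut at about 18% in these data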;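 also: higher means more holoenzyme dissociation and a rise in polarization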
An asterisk follows results filed as active; i = inactive; ? = inconclusive; nt = no result given. Only some compounds are listed: those with a hit (about 1.4% of all), similar ones and a draw of the others.

SMILES	SR-BI uptake up	Vif imaging	SR-BI DiI inh	PKA-R1A activ	PKA-R2B act
CC(C)c1cccc(-c2csc(C(C)(O)c3ccccc3)n2)c1 (centres undefined)	nt	-8.3	nt	nt	nt
Cc1c(NC(=O)/C(C#N)=C/c2ccc(-c3cccc(Cl)c3)o2)c(=O)n(-c2ccccc2)n1C	-61.6	nt	61.6	3.8	2.4
O=C(CSc1nc(-c2ccc(F)cc2)cc(C(F)(F)F)n1)NCc1ccco1	-75.0	-6.7	?	-7.7	3.4
C[C@H](CO)N1C[C@H](C)[C@H](CN(C)C(=O)NC2CCCCC2)Oc2cc(-c3cccnc3)ccc2S1(=O)=O	nt	-5.0	nt	-0.3	0.9
CCCCc1ccc(N=N/C(C(=O)Nc2ccc(NC(C)=O)cc2OC)=C(/C)O)cc1	-78.4	6.8	78.4*	5.5	5.1
Cc1ccc(C(=O)NCC(=O)N(C)Cc2ccc(Cl)cc2Cl)s1	-6.8	5.7	6.8	6.2	-4.7
O=C(Nc1ccccc1C(=O)Nc1ccc(F)cc1)c1ccco1	-74.8	-2.5	74.8*	-13.1	2.6
Cc1cccc(Nc2c([N+](=O)[O-])cc(C(=O)N3CC(=O)Nc4ccccc43)cc2[N+](=O)[O-])c1	-81.6	0.5	81.7*	1.4	0.3
Cc1ccsc1C(=O)Nc1ccc(OCc2ccccc2)cc1	-7.2	-12.0	7.2	-2.5	0.1
Cn1c(O)c(/C=N/NC(=O)c2cc3ccccc3cc2O)c2ccccc21	nt	-3.8	nt	3.5	10.5
CC1(C(=O)NS(=O)(=O)c2ccc(C#N)cc2)CCN1C(=O)Cc1ccc(Cl)cc1Cl (centres undefined)	nt	10.6	nt	nt	nt
COc1c2c(cc3oc(=O)c4c5ccc(O)cc5oc4c13)OC(C)(C)CC2	-89.2	-17.3	89.2*	0.7	15.9
CC(=O)C1=CCC(c2ccc(Cl)c(Cl)c2)N(S(=O)(=O)c2ccc(C)cc2)C1 (centres undefined)	nt	14.5	nt	nt	nt
CCOC(=O)c1sc(-c2ccccc2)cc1NC(=O)Nc1ccc([N+](=O)[O-])cc1	-78.0	-4.5	78.0*	-8.3	-12.2
C=CCN1C(=O)C(Cc2cccc(Cl)c2)SC1=Nc1ccc(C(=O)O)cc1 (centres undefined)	62.5*	4.0	-62.5	1.7	7.0
CCc1ccc(N2CC(C(=O)N3CCN(c4ccc([N+](=O)[O-])cc4)CC3)CC2=O)cc1 (centres undefined)	nt	?	nt	9.8	-4.2
COc1ccc(CC(=O)NNS(=O)(=O)c2ccc([N+](=O)[O-])cc2)cc1OC	61.4*	5.2	-61.4	-7.1	-2.6
C=CCOc1c(Cl)cc(CNCCCN2CCOCC2)cc1OC	-3.9	-2.4	3.9	-1.1	7.2
CC(C)COc1ccc(C(=O)Nc2ccc(NC(=O)c3ccco3)c(Cl)c2)cc1	-69.1	4.7	69.1	1.6	-19.8
Cc1n[nH]c(=O)nc1Nc1ccc(O)cc1	4.8	65.9*	-4.8	-6.0	2.3
S=c1[nH]ccn1-c1ccccc1Cl	5.0	1.3	-5.0	-0.2	-0.7
C=CCN1C(=O)/C(=C/c2ccsc2)SC1=S	15.1	-1.8	-15.1	2.5	2.5
CCN(CC)S(=O)(=O)c1cccc(C(=O)Nc2cc(C)cc(C)c2)c1	-76.7	-9.2	76.7*	-11.6	-11.7
COc1ccccc1-c1cc2nc(-c3ccccc3)cc(N3CCN(C(=O)c4ccoc4)CC3)n2n1	nt	-19.8	nt	-5.2	-7.5
CCOc1ccccc1Nc1nnc(SCC(=O)N(C)C2CCS(=O)(=O)C2)s1 (centres undefined)	-75.2	8.9	75.2*	-2.0	5.9
SMILES	SR-BI uptake up	Vif imaging	SR-BI DiI inh	PKA-R1A activ	PKA-R2B act
CC(=O)[C@@]1(O)Cc2c(O)c3c(c(O)c2[C@H](O[C@H]2C[C@H](N)[C@H](O)[C@H](C)O2)C1)C(=O)c1ccccc1C3=O	nt	66.5*	nt	nt	nt
CN=c1scc(-c2ccco2)n1/N=C/c1ccc(O)c(O)c1	-73.0	21.5	73.0*	-5.4	3.8
COc1ccc(NC(=O)c2cc(Cl)ccc2NC(=O)c2ccco2)c(OC)c1	-73.8	23.0	73.8*	-13.7	-6.2
CN(C1=NS(=O)(=O)c2ccccc21)c1ccc(OC(=O)c2ccccc2F)cc1	nt	nt	nt	11.1	6.0
Cc1cc(NC(=O)CSc2nnc(C)c(=O)[nH]2)no1	-4.2	68.9*	4.2	-1.1	-16.1
N#C/C(=C\c1ccc(N2CCOCC2)o1)C(=O)NCC1CCCO1 (centres undefined)	17.2	111.2*	-17.2	-1.0	-6.7
CCCCNC(=O)[C@H]1C[C@H]1[C@@H](O)[C@H](CO)NC(=O)[C@H](COCc1ccccc1)NC(=O)OC(C)(C)C	19.1	24.1	-19.1	16.6	-4.8
COc1ccccc1/C=N/NC(=O)c1ccc(Br)cc1	-44.5	13.9	44.5	-7.1	8.6
CCOc1ccc(S(=O)(=O)Nc2cccc(C(=O)N(C)CC(=O)Nc3cccc(OC)c3)c2)cc1	6.8	17.6	-6.8	-2.9	-4.0
CC12CCC(C(=O)NCCc3ccccc3)(OC1=O)C2(C)C (centres undefined)	20.6	51.9*	-20.6	3.7	2.4
CC(C)Oc1cccc(C(=O)Nc2nnc([C@H]3C[C@H](O)[C@@H](CO)O3)s2)c1	nt	2.2	nt	nt	nt
Cc1cccc(N=Nc2c(N)n[nH]c2-c2ccc(Cl)cc2)c1	-71.2	1.7	71.2*	1.7	1.1
Cc1c(Cl)sn(-c2ccc(Cl)cc2)c1=O	-72.2	25.3	72.2*	-2.3	-1.1
COc1ccc(CC(=O)NNS(=O)(=O)c2ccccc2[N+](=O)[O-])cc1OC	16.6	2.8	-16.6	-4.3	-1.0
COc1ccccc1N(C)S(=O)(=O)c1ccc(C(=O)NCCCN2CCCC2=O)cc1	nt	-8.7	nt	1.1	-6.9
CCOC(=O)N1CCN(S(=O)(=O)c2ccc(C(=O)N(CCN(C)C)c3nc4ccc(Cl)cc4s3)cc2)CC1	15.3	16.1	-15.3	-5.1	-6.7
CC(C)n1c(CNC(=O)c2ccccc2F)nnc1SCC(=O)NC1CCCCC1	7.9	53.5*	-7.9	-11.1	-1.9
COCCNC(=O)C1(C)Cc2c(-c3ccc4c(c3)OCO4)ccnc2O1 (centres undefined)	nt	-1.9	nt	nt	nt
C/C(=N\NC(=O)c1cc(-c2cccnc2)nc2ccccc12)c1ccccc1O	-106.6	-0.8	106.7*	-3.0	-2.0
COc1ccc(/C=C/C(=O)Nc2cccc(S(=O)(=O)N3CCCC3)c2)cc1OC	-79.7	-9.3	79.7*	3.0	-8.1
COc1ccc(Cl)cc1NC(=O)Nc1cccc([N+](=O)[O-])c1C	-78.1	-2.2	78.1*	0.6	-5.2
Cc1ccc(C(=O)NCC(=O)NCC(=O)OCc2ccc(F)cc2)cc1	11.8	-1.5	-11.8	-16.4	7.0
CC(C)C(c1nnnn1Cc1ccc2c(c1)OCO2)N1CCN(C)CC1 (centres undefined)	17.6	65.9*	-17.6	-2.9	6.3
Cc1cc(OCc2ccc(F)cc2)nc(-c2ccccc2O)n1	-78.0	-8.9	78.0*	-3.4	1.0
